This is an account of results in the EternaBench riboswitch data.

One may read the apparent Kd as the concentration giving half-maximal binding under the conditions of the assay.

For data set [1], the system named is MS2 coat protein. The data set is described as follows: apparent Kd, MS2 coat protein; higher = weaker binding; RNA-MaP array. The gist of the method:
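For each design, the apparent Kd is the median of binding-curve fits across its clusters. Designs measured on fewer than 10 clusters were dropped. The RNAs were transcribed from sequenced DNA templates on an Illumina sequencing chip and incubated at room temperature, with or without input ligand, with fluorescently labeled MS2 coat protein at 1.5 nM to 3 μM.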

Data set [2] has as its system MS2 coat protein. In words: apparent Kd, MS2 coat protein; higher = weaker binding; RNA-MaP array; FMN 200 µM where present. The gist of the method:
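Each design was made on Illumina sequencing-chip clusters by stalled E. coli RNA polymerase and titrated with SNAP-549-labelled MS2 coat protein from 0.7 or 1.5 nM, doubling to 3 µM, in the absence and then the presence of constant ligand. The buffer was 100 mM Tris-HCl pH 7.5, 80 mM KCl, 4 mM MgCl2, BSA, DTT, yeast tRNA and Tween-20. The apparent Kd is the median of filtered per-cluster fits of binding curves, with green signal normalised to red-channel RNA signal and control-cluster median Fmax.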

Where [3] appears, read: designed as: ON switch for flavin mononucleotide, no ligand.
Setting [4] is: ligand present: flavin mononucleotide, designed as: ON switch for flavin mononucleotide.
Where [5] appears, read: designed as: OFF switch for flavin mononucleotide, no ligand.
Setting [6] is: ligand present: flavin mononucleotide, designed as: OFF switch for flavin mononucleotide.

Take “ACUCUAGAAUAGAAGGCCUGAGGAAGUAGUAAAGGAGGAUAUAUCAUACGAAAUUCACAUGAGGAUCACCCAUGUUGCGCAGAC”: the entries for the “apparent Kd” value in the data set on MS2 coat protein [1] (setting [3]) and in the data set with MS2 coat protein [1] (setting [4]) were 0.0212 µM and 0.0124 µM, respectively.
Regarding “UCCUUUAGACAUGAGGAUCACCCAUGUAGCCUCACUGUUCGUAGAAGGACACCGCUGUUCAAGCUGUAGGAUAUACGGAGGAUC”, the “apparent Kd” value with MS2 coat protein [1] (setting [5]) is 0.468 µM; in the data set on MS2 coat protein [1] (setting [6]), 0.319 µM.
In the case of “CAUGUACUAGGAUAUACAAUCACUCGUCAGGCAGCGUUAACACAUGAGGAUCACCCAUGUAGAAGGAGUUUAAA”, the results for the “apparent Kd” value with MS2 coat protein [1] (setting [5]) and in the data set on MS2 coat protein [1] (setting [6]) were 0.00874 µM and 0.0082 µM, respectively.
On to “GCUCCGCUAGCAGGAUAUGUAGGGGGAUUAUUGAUUGGGCGUAACAUGAGGAUCACCCAUGUUCCACAGAAGGGCUGGAGAAGA”, for which the “apparent Kd” value with MS2 coat protein [1] (setting [5]) stood at 0.107 µM; in the data set on MS2 coat protein [1] (setting [6]), 0.0683 µM.
For the sequence “CCCGUAAAGGCGGCCGCCACUGUAUGACAUGAGGAUCACCCAUGUAGGGAAAAUGCGAUGGUCGUCAGGACCGGGCCUCUGGCAU”, the “apparent Kd” value in the data set with MS2 coat protein [1] (designed as: OFF switch for tryptophan, no ligand) came to 0.0231 µM; in the data set with MS2 coat protein [1] (ligand present: tryptophan, designed as: OFF switch for tryptophan), 0.0238 µM.
“CCUAACCACAAGAAGGAUGAGAUGCGGCAUUUCAUAGGAUAUUGAUCACAUGAGGAUCACCCAUGUUGCCGUAAGGCGCUAGUC”: the “apparent Kd” value was determined as 0.321 µM in the data set with MS2 coat protein [1] (setting [3]) and 0.136 µM with MS2 coat protein [1] (setting [4]).
The corresponding values for “ACAUGAGGAUCACCCAUGUCGAAGCACGCGCCACCUUCAAGCAGAAGGAAGUGACAAGUACUAGCUUAGGAUAUGCUCAAAGGU” are 0.0123 µM and 0.007 µM.
“AGGUUACGUGUGAGGAUAUUAAGAUAUUAAAUUUAUAAGAAGGCACAUGAGGAUCACCCAUGUAUGACUUCCCA”: the “apparent Kd” value amounted to 0.00566 µM in the data set on MS2 coat protein [1] (setting [5]) and 0.00677 µM in the data set with MS2 coat protein [1] (setting [6]).
Regarding “AUUCAUUGAAACAUGAGGAUCACCCAUGUACACUGGCACUUACAGGAUAUUGAAUAUGGAAGUCGCAAGAAGGGUAACGUGAUC”, the “apparent Kd” value was 0.112 µM in the data set with MS2 coat protein [1] (setting [3]) and 0.057 µM in the data set with MS2 coat protein [1] (setting [4]).
Turning to “AAAACUACAGAUACCUUAACAUGAGGAUCACCCAUGUGAGCUGAGGAUAUGUCCACGCUUUAAGGACAGAAGGCAGGAGCAUAG”, the “apparent Kd” value with MS2 coat protein [1] (setting [5]) came to 0.0252 µM; in the data set on MS2 coat protein [1] (setting [6]), 0.0369 µM.
In the same order, the values of “ACCAUCAUUGUUAGGAUAUGUAGAGUACUGAGGCUACAGAAGGAACAUGAGGAUCACCCAUGUGUUUCGGUGUA” are 0.031 µM and 0.126 µM.
“AGACAUGAGGAUCACCCAUGUUGCUGUACAGGAGUUAAAGUCUAGGAUAUUGGGUCAGAAAGCGACAAGAAGGAGACACGCCAG”: the “apparent Kd” value amounted to 0.0112 µM in the data set on MS2 coat protein [1] (setting [3]) and 0.00847 µM with MS2 coat protein [1] (setting [4]).
The corresponding values for “UAGAGCUCGCAAGGAUAUAACGCACAGAAACAUGAGGAUCACCCAUGUGGAAAGGAUCAACGUCGUUAGAAGGUGCAGAAAUAU” are 0.0474 µM and 0.022 µM.
Regarding “GUCAAAUGUCAGAAGGUAGUGAUGUACUAAGGCUAAGGAUAUGAAGAAAAGAAAAUUACCGUUGACAUGAGGAUCACCCAUGUC”, the figures for the “apparent Kd” value in the data set on MS2 coat protein [1] (setting [3]) and in the data set on MS2 coat protein [1] (setting [4]) were 0.0138 µM and 0.00986 µM, respectively.
In the same order, the values of “GUAGUGCUAAGAGGAUAUACGUUCUGCACAUGAGGAUCACCCAUGUACAAGGAGCCCAACCGGCGGUAGAAGGCUUUGACAGGA” are 0.0174 µM and 0.0113 µM.
For “GAGGAGUAGUAGUCCGACACAUGAGGAUCACCCAUGUUAUGGAGAAGGCCGGAUCUGAGUAGAGCGGAGGAUAUCCUGAAUUAA”, the “apparent Kd” value amounted to 0.0267 µM in the data set with MS2 coat protein [1] (setting [3]) and 0.0198 µM in the data set on MS2 coat protein [1] (setting [4]).
As to “CAGACCCGGCGGGAGGAUAUACGAGAGAACACAUGAGGAUCACCCAUGUUGCACUAAACAGCGUGGUAGAAGGCCCAUCAUCUGUA”, the “apparent Kd” value was found to be 0.0568 µM in the data set on MS2 coat protein [1] (setting [3]) and 0.0119 µM in the data set on MS2 coat protein [1] (setting [4]).
Consider “UGUUUUAAAGAGGAUAUGACAACGGUUCCACCGUCAGAAGGCUUUACAUGAGGAUCACCCAUGUACUGGAGUGA”, for which the figures for the “apparent Kd” value with MS2 coat protein [1] (setting [5]) and in the data set on MS2 coat protein [1] (setting [6]) were 0.0173 µM and 0.0819 µM, respectively.
Consider “UUCAUGUUAGGAUAUAGUGUAAGAGCGGGCGGGACUCUAUUCUAGAAGGAACAUGAGGAUCACCCAUGUUAAGG”, for which the “apparent Kd” value in the data set with MS2 coat protein [1] (setting [5]) came out at 0.213 µM; with MS2 coat protein [1] (setting [6]), 0.124 µM.
The corresponding values for “CGUGUAGGGUAGGAUAUUCGAACACCACAAGGAGAAGAAGGACCUACAUGAGGAUCACCCAUGUGGUUAAUGGC” are 0.112 µM and 0.225 µM.
With “UCGUCACAUGUUAGGAUAUUGCUAGGAUCCUAGAACAAGAAGGAACAUGAGGAUCACCCAUGUCAGUGAAUCAU”, the “apparent Kd” value with MS2 coat protein [1] (setting [5]) amounted to 0.023 µM; in the data set on MS2 coat protein [1] (setting [6]), 0.036 µM.
Regarding “CGUUAGACAGGAUAUACACUGGGAAGCGCGGUUUGCGGGAGACAUGAGGAUCACCCAUGUAGAAGGGUCCGGCA”, the “apparent Kd” value with MS2 coat protein [1] (setting [5]) turned out to be 0.00914 µM; with MS2 coat protein [1] (setting [6]), 0.0094 µM.
In the same order, the values of “UUAGGUUAUAAAGUGACAUGAGGAUCACCCAUGUGCUCACAGAGAAGGUUAUACCUACAGGCUAUAAAGGAUAUCUCCUAAAUU” are 0.0123 µM and 0.00873 µM.
For “AACGGUGCGCGAGGAUAUCACGUACCAAGAGGAUGAGAAGGCGCGCGUACAGGUUGGUGAACAUGAGGAUCACCCAUGUGGUAC”, the “apparent Kd” value in the data set on MS2 coat protein [1] (setting [5]) worked out at 0.0995 µM; in the data set with MS2 coat protein [1] (setting [6]), 0.0872 µM.
For the sequence “UUUUUUUAACAGAAGGACAGACAUAUGAGGGACAUGAGGAUCACCCAUGUGUGCUCGCGUAGGCUGUAGGAUAUGUAGUGCUGG”, the “apparent Kd” value came to 0.0112 µM in the data set with MS2 coat protein [1] (setting [5]) and 0.00819 µM with MS2 coat protein [1] (setting [6]).
In the case of “CUUUAACAUGAGGAUCACCCAUGUCCGAUGAAUUUAGGAUAUCGCAUUGGUCGUAUGAGGCGAGAAGGAAAUUGUC”, the “apparent Kd” value in the data set on MS2 coat protein [1] (setting [3]) amounted to 0.0284 µM; in the data set with MS2 coat protein [1] (setting [4]), 0.0128 µM.
Regarding “GAUUGCAUCGAUUCUCCACUCGCACCUGAUACCAGCGAUAGAAUUCGCCCUUGGCAGCAGUACACAUGAGGAUCACCCAUGUUAU”, the “apparent Kd” value stood at 0.0307 µM in the data set with MS2 coat protein [1] (designed as: OFF switch for theophylline, no ligand) and 0.0751 µM in the data set on MS2 coat protein [1] (ligand present: theophylline, designed as: OFF switch for theophylline).
On to “CUCAAACAUGAGGAUCACCCAUGUAAGGAUAUCCGUAAUAAAUUUGGUAAGAGGCGGCGGAGAAGGUACGCAGC”, for which the “apparent Kd” value with MS2 coat protein [1] (setting [5]) was 0.0192 µM; in the data set on MS2 coat protein [1] (setting [6]) it was 0.0179 µM.
In the same order, the values of “AAAUUAAUCAGAGGAUAUAGACAUGAGGAUCACCCAUGUACCAAAAUCGCGAAGAAGGAUCCGUGCUAGAAGGCAGAAUACAUA” are 0.0103 µM and 0.00865 µM.
“UACAAAGAAUAGGAUAUCGAGAGGUAAUUUGGGCGAGAAGGAUUCACAUGAGGAUCACCCAUGUAGGCGGAUCU”: the “apparent Kd” value in the data set on MS2 coat protein [1] (setting [5]) was found to be 0.0307 µM; in the data set with MS2 coat protein [1] (setting [6]) it was 0.0409 µM.
As for “UCUAUGUUAGGAUAUCUGUUGCAUGCCUGGCCGCGAUGCAAAGAGAAGGAACAUGAGGAUCACCCAUGUCAUAU”, the “apparent Kd” value in the data set on MS2 coat protein [1] (setting [5]) is 0.0193 µM; in the data set with MS2 coat protein [1] (setting [6]), 0.0416 µM.
As for “GCCAUAAUCUGAGGAUAUAGAGAGAUAAGGAAGCACAUGAGGAUCACCCAUGUCCGUGGUAUAGGCAAGAAGGCAGCUGGAAUC”, the “apparent Kd” value in the data set with MS2 coat protein [1] (setting [3]) came out at 0.0153 µM; in the data set with MS2 coat protein [1] (setting [4]), 0.0157 µM.
Take “AAGCCACAUGAGGAUCACCCAUGUGAGGAUAUUCAUCUAGAUCAACAAGACACGGAUAGAAGAAGGCACGGUGG”: the figures for the “apparent Kd” value in the data set with MS2 coat protein [1] (setting [5]) and in the data set with MS2 coat protein [1] (setting [6]) were 0.014 µM and 0.0295 µM, respectively.
“GCGAUUAAGUAGAAGGUACGUUAUAAGUCAAUGUAAGGAUAUACUGACAUGAGGAUCACCCAUGUUUAAUUUGUUUACUGUCGC”: the “apparent Kd” value in the data set on MS2 coat protein [2] (setting [3]) worked out at 0.00734 µM; with MS2 coat protein [2] (setting [4]), 0.0057 µM.
With “GCAGAUCAAGUGAGGAUAUCGUCUACCUCGGUAGUCGAGAAGGCACAUGAGGAUCACCCAUGUGAUUGAUCUGC”, the “apparent Kd” value in the data set with MS2 coat protein [2] (setting [5]) is 0.0185 µM; in the data set on MS2 coat protein [2] (setting [6]), 0.0259 µM.
On to “AGACUGCGUAGAAUUAGCAGCCGGCAGGAUAUGACAUGAGGAUCACCCAUGUGAACUCCAUUGGGUCAGAAGGGCCACGACACA”, for which the “apparent Kd” value in the data set with MS2 coat protein [2] (setting [5]) amounted to 0.0218 µM; in the data set with MS2 coat protein [2] (setting [6]), 0.147 µM.
